ChEMBL document CHEMBL1157289, “Antiparasitic activity of some xanthones and biflavonoids from the root bark of Garcinia livingstonei” (J Nat Prod, 2006)

Columns and labels:
[1] = system: Trypanosoma brucei brucei; experiment: Antitrypanosomal activity against Trypanosoma brucei brucei; format: functional, organism-based
Trypanosoma cruzi [2] = experiment: Antitrypanosomal activity against Trypanosoma cruzi in mouse peritoneal macrophages; format: functional, organism-based
In short: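 Primary mouse peritoneal macrophages, 30 000/well, infected after 24 h with about 10 000 trypomastigotes alongside 4-fold drug dilutions. 7 days at 37 °C, 5% CO2.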

Leishmania infantum = experiment: Antileishmanial activity against Leishmania infantum MHOM/MA(BE)/67 amastigotes in mouse peritoneal macrophages; format: functional, organism-based
In short: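 Amastigotes from serially passaged Syrian hamster infection; macrophages elicited by intraperitoneal 2% starch, harvested 24-48 h later. 5-day incubation; Giemsa-stained microscopic count; % reduction of parasite burden vs control, IC50 determined.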

Plasmodium falciparum = experiment: Antiplasmodial activity against chloroquine-sensitive Plasmodium falciparum Ghana by LDH reporter assay; format: functional, organism-based
MRC5 = experiment: Cytotoxicity against human MRC5 cells by alamar-blue assay; format: cell-based
In short: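 Cells seeded at 5000/well, washed after 24 h, then given 4-fold dilutions in RPMI + 5% FCS, final DMSO below 0.5%. 7 days at 37 °C, 5% CO2, untreated controls included.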

Trypanosoma cruzi [3] = experiment: Antitrypanosomal activity against Trypanosoma cruzi trypomastigotes assessed as immobilized trypomastigotes after 48 hrs; format: functional
[4] = Cytotoxicity in Leishmania infantum MHOM/MA(BE)/67 amastigotes infected mouse peritoneal macrophages; format: cell-based; settings: macrophage

Structure (SMILES)	IC50 [1] [µM]	IC50 (Trypanosoma cruzi [2]) [µM]	IC50 (Leishmania infantum) [µM]	IC50 (Plasmodium falciparum) [µM]	IC50 (MRC5) [µM]	MC100 (Trypanosoma cruzi [3]) [µM]	Activity [4]
CC1=C[C@@H](c2cc(O)c3c(=O)c4cccc(O)c4oc3c2O)[C@](C)(/C=C/c2cc(O)c3c(=O)c4cccc(O)c4oc3c2O)CC1 [GARCIVILIN C]	7.7	39.2	> 64	> 64	52.3	–	–
C=CC(C)(C)c1cc(O)c2oc3c4c(ccc3c(=O)c2c1O)C=CC(C)(C)O4	–	–	–	–	–	8	–
CC(C)=CCC/C(C)=C/Cc1c(O)cc(O)c2c(=O)c3cccc(O)c3oc12	2	5.7	> 64	59	> 64	–	–
CC1=C[C@H](c2cc(O)c3c(=O)c4cccc(O)c4oc3c2O)[C@](C)(/C=C/c2cc(O)c3c(=O)c4cccc(O)c4oc3c2O)CC1 [GARCILIVIN A]	0.4	4	32	6.7	2	–	Toxic
CC(C)=CCCC1(C)C=Cc2c(cc(O)c3c(=O)c4cccc(O)c4oc23)O1 (stereo not drawn)	5	8	> 64	52	> 64	–	–
O=C1c2c(O)cc(O)cc2O[C@H](c2ccc(O)cc2)[C@H]1c1c(O)cc(O)c2c(=O)cc(-c3ccc(O)c(O)c3)oc12 [MORELLOFLAVONE]	–	–	–	–	> 64	–	–
COc1ccc([C@@H]2CC(=O)c3c(O)cc(O)c([C@@H]4C(=O)c5c(O)cc(O)cc5O[C@H]4c4ccc(O)cc4)c3O2)cc1	28.3	34.7	> 64	6	38	–	–
CC(C)=CCc1cc(O)c2c(=O)c3cccc(O)c3oc2c1O	0.87	7	27	10	> 32	–	–
